Data set [1] addresses human histamine H3 receptor (Homo sapiens, UniProt Q9Y5N1). In words: [3H]Nα-methylhistamine competition binding assay, membranes of HEK-293 cells. As to conditions: for Selectivity for hH3R over hH1R and hH4R (in words): comparison of Ki values of Table 1. The procedure, abridged:
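Membranes came from HEK-293 cells stably expressing recombinant hH3R, with protein measured by Bradford. They were incubated with 2 nM [3H]Nα-methylhistamine and test compound from 0.01 nM to 100 μM at seven concentrations. Non-specific binding was defined with 10 μM pitolisant. Values are means of at least three independent experiments, each in triplicate.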

Data set [2] is described as follows: Fluorescence characterization. It is filed as physicochemical. The following applies: for Fluorescence emission intensity (in words): Figure 2, Appendix. The procedure, abridged: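 Test compound was dissolved at 10 mM in buffer (12.5 mM MgCl2, 100 mM NaCl, 75 mM Tris/HCl, pH 7.4). Absorption and emission spectra were recorded on a fluorometer at room temperature. Emission spectra used 405 nm excitation.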

The values below come from PMC3312100 (Frontiers in Systems Neuroscience, 2012).

Molecules are shown by their SMILES. “Also recorded” adds a separate entry of the source.

Sequence of human histamine H3 receptor (Q9Y5N1 whole entry): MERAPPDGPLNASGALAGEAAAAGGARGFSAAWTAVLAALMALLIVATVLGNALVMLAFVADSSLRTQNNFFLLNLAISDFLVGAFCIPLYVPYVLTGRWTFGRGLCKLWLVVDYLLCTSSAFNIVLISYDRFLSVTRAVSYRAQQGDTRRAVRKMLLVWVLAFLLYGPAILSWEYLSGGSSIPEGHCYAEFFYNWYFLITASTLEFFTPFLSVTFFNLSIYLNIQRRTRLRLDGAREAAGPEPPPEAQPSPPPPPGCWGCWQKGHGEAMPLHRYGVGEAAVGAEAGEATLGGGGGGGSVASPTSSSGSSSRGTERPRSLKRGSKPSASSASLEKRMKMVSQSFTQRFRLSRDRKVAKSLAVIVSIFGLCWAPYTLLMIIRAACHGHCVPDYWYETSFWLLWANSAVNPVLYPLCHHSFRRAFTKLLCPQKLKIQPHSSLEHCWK

For `O=C1CCCc2ccc(OCc3ccc(OCCCN4CCCCC4)cc3)cc21` [Compound 8, 7-(4-(3-(Piperidin-1-yl)propoxy)benzyloxy)-1-tetralone], the “Selectivity for hH3R over hH1R and hH4R (in words)” value (shortened to “Selectivity for hH3R”) in data set [1] was “one of the highest selectivity”.

Regarding `CN(C)c1ccc(/C=C2\CCc3cc(OCc4ccc(OCCCN5CCCCC5)cc4)ccc3C2=O)cc1` [Compound 9, (E)-2-(4-(Dimethylamino)benzylidene)-6-(4-(3-(piperidin-1-yl)propoxy)benzyloxy)-1-tetralone], in data set [1], the “Affinity at the human histamine H3 receptor (in words)” value is listed as “highest affinity”; the “Selectivity for hH3R” value was “most selective compound in the fluorescent chalcone series; also recorded: most human histamine H3 receptor selective”. In data set [2], the “Area of the fluorescence spectrum of emission” value (from here on “Area”) is given as “yellow area” and the “Fluorescence emission intensity (in words)” value was “most intense compound; also recorded: highest intensity of all synthesized compounds”.

In the case of `CN(C)c1ccc(/C=C2\CCc3ccc(OCc4ccc(OCCCN5CCCCC5)cc4)cc3C2=O)cc1` [Compound 10, (E)-2-(4-(Dimethylamino)benzylidene)-7-(4-(3-(piperidin-1-yl)propoxy)benzyloxy)-1-tetralone], the “Area” value in data set [2] was “yellow area”.

Consider `CN(C)c1ccc(/C=C2\CCc3ccc(OCCCN4CCCCC4)cc3C2=O)cc1` [Compound 4, (E)-2-(4-(Dimethylamino)benzylidene)-7-(3-(piperidin-1-yl)propoxy)-1-tetralone], for which the “Area” value in data set [2] is reported as “yellow area”.

On to `CN(C)c1ccc(/C=C2\CCc3cc(OCCCN4CCCCC4)ccc3C2=O)cc1` [Compound 3, (E)-2-(4-(Dimethylamino)benzylidene)-6-(3-(piperidin-1-yl)propoxy)-1-tetralone], for which the “Area” value in data set [2] is reported as “yellow area”.

As for `CN(C)c1ccc(/C=C/C=C2\CCc3cc(OCCCN4CCCCC4)ccc3C2=O)cc1` [Compound 5, (E)-2-((E)-3-(4-(Dimethylamino)phenyl)allylidene)-6-(3-(piperidin-1-yl)propoxy)-1-tetralone], the “Selectivity for hH3R” value in data set [1] is listed as “less selective chalcone; also recorded: not as selective as compound 9”. Also, the “Fluorescence emission intensity (in words)” value in data set [2] was “emits more intensive”.
